Each block holds one compound with its values, some of them ahead of it.
How the values were obtained:
SF-295 [1] = assay: Cytotoxicity against human SF295 cells after 24 hrs in absence of GSH-OEt by MTT assay; format: functional, cell-based; details: SF-295, 24 h
Outline: (§1)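 24 h MTT exposure (0.04–40.92 µM in 0.1% DMSO), with or without co-treatment with GSH ethyl ester (15 mM) to gauge the ROS contribution. MTT was 0.5 mg/mL for 3 h, with formazan dissolved in DMSO and absorbance at 595 nm expressed as % of control. Triplicate, repeated at least three times.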

MDA-MB-435 = assay: Antiproliferative activity against human MDA-MB-435 cells after 72 hrs by MTT assay; format: functional, cell-based; details: MDA-MB-435, 72 h
Outline: (§2)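 MTT reduction: cancer lines plated at 0.7×10^5 to 0.3×10^6 cells/well, V79 and L929 fibroblasts at 0.5×10^5 cells/well. Compounds in DMSO (0.1%) were given for 24 h at 0.04–40.92 µM or 72 h at 0.04–8.19 µM. Fresh medium with 0.5 mg/mL MTT was added for 3 h, then formazan was dissolved in DMSO and read at 595 nm as % of control. IC50 came from nonlinear regression with 95% CI. Doxorubicin (0.001–1.06 µM) was the positive control. Triplicate, ≥3 repeats.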

L929 [2] = assay: Antiproliferative activity against mouse L929 cells after 72 hrs by MTT assay; format: cell-based; details: L929, 72 h; outline: as §2
HCT-116 [3] = assay: Cytotoxicity against human HCT116 cells after 24 hrs in presence of GSH-OEt by MTT assay; format: functional, cell-based; details: HCT-116, 24 h; outline: as §1
SF-295 [4] = assay: Cytotoxicity against human SF295 cells after 24 hrs in presence of GSH-OEt by MTT assay; format: functional, cell-based; details: SF-295, 24 h; outline: as §1
PC-3 [5] = assay: Cytotoxicity against human PC3 cells after 24 hrs in presence of GSH-OEt by MTT assay; format: functional, cell-based; details: PC-3, 24 h; outline: as §1
SF-295 [6] = assay: Antiproliferative activity against human SF295 cells after 72 hrs by MTT assay; format: functional, cell-based; details: SF-295, 72 h; outline: as §2
PC-3 [7] = assay: Cytotoxicity against human PC3 cells after 24 hrs in absence of GSH-OEt by MTT assay; format: functional, cell-based; details: PC-3, 24 h; outline: as §1
V79 [8] = assay: Antiproliferative activity against chinese hamster V79 cells after 72 hrs by MTT assay; format: cell-based; details: Cricetulus griseus, V79, 72 h; outline: as §2
HCT-116 [9] = assay: Cytotoxicity against human HCT116 cells after 24 hrs in absence of GSH-OEt by MTT assay; format: functional, cell-based; details: HCT-116, 24 h; outline: as §1
HCT-116 [10] = assay: Antiproliferative activity against human HCT116 cells after 72 hrs by MTT assay; format: functional, cell-based; details: HCT-116, 72 h; outline: as §2
L929 [11] = assay: Cytotoxicity against mouse L929 cells after 24 hrs in absence of GSH-OEt by MTT assay; format: cell-based; details: L929, 24 h; outline: as §1
L929 [12] = assay: Cytotoxicity against mouse L929 cells after 24 hrs in presence of GSH-OEt by MTT assay; format: cell-based; details: L929, 24 h; outline: as §1
PC-3 [13] = assay: Antiproliferative activity against human PC3 cells after 72 hrs by MTT assay; format: functional, cell-based; details: PC-3, 72 h; outline: as §2
SW-620 = assay: Antiproliferative activity against human SW620 cells after 72 hrs by MTT assay; format: functional, cell-based; details: SW-620, 72 h; outline: as §2
HL-60 [14] = assay: Induction of oxidative stress in human HL60 cells assessed as total intracellular thiol levels at 5 uM after 24 hrs by spectrophotometric analysis (reference value: 3.61 +/- 0.22 microg/mg); format: functional
Jurkat [15] = assay: Induction of oxidative stress in human Jurkat cells assessed as total GSH levels at 5 uM after 24 hrs by spectrophotometric analysis (reference value: 3.02 +/- 0.21 microg/mg); format: functional
HL-60 [16] = assay: Induction of oxidative stress in human HL60 cells assessed as total GSSG levels at 5 uM after 24 hrs by spectrophotometric analysis (reference value: 0.66 +/- 0.17 microg/mg); format: functional
HL-60 [17] = assay: Induction of oxidative stress in human HL60 cells assessed as GSH to GSSG ratio at 5 uM treated 24 hrs post NAC addition measured after 24 hrs by spectrophotometric analysis (reference value: 4.53 +/- 0.55 microg/mg); format: functional
Outline: (§3)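 Cells were pretreated 24 h with 5 mM NAC, then exposed 24 h to test compound at 5 µM. Controls received 0.1% DMSO. Extracts were prepared by sonication and HClO4 precipitation, then neutralized with KOH. Total glutathione was read by DTNB/glutathione reductase/NADPH rate at 412 nm. GSSG was measured after 4-vinylpyridine (0.1%, 1 h, RT) and GSH derived by difference. Values are normalized to protein, triplicates, three independent runs.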

HL-60 [18] = assay: Induction of oxidative stress in human HL60 cells assessed as total GSH levels at 5 uM treated 24 hrs post NAC addition measured after 24 hrs by spectrophotometric analysis (reference value: 3.01 +/- 0.11 microg/mg); format: functional; outline: as §3
[19] = Selectivity index, ratio of IC50 for chinese hamster V79 cells to IC50 for human Jurkat cells; format: functional
Outline: (§4)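 Selectivity index is the ratio of the IC50 in a non-cancer murine line (V79 or L929) to the IC50 in the cancer line. […] MTT was 0.5 mg/mL for 3 h, formazan dissolved in DMSO and read at 595 nm as % of control. IC50s were derived by nonlinear regression; triplicate, at least three repeats.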

HL-60 [20] = assay: Induction of oxidative stress in human HL60 cells assessed as total GSSG levels at 5 uM treated 24 hrs post NAC addition measured after 24 hrs by spectrophotometric analysis (reference value: 0.66 +/- 0.17 microg/mg); format: functional; outline: as §3
Jurkat [21] = assay: Induction of oxidative stress in human Jurkat cells assessed as total GSH levels at 5 uM treated 24 hrs post NAC addition measured after 24 hrs by spectrophotometric analysis (reference value: 3.02 +/- 0.21 microg/mg); format: functional; outline: as §3
Jurkat [22] = assay: Antiproliferative activity against human Jurkat cells after 24 to 72 hrs by MTT assay; format: functional, cell-based; outline: as §2
[23] = Selectivity index, ratio of IC50 for mouse L929 cells to IC50 for human HL60 cells; format: functional; outline: as §4
[24] = Selectivity index, ratio of IC50 for mouse L929 cells to IC50 for human Jurkat cells; format: functional; outline: as §4
V79 [25] = assay: Antiproliferative activity against chinese hamster V79 cells at 0.04 to 40.92 uM after 24 to 72 hrs by MTT assay; format: cell-based, Cricetulus griseus; details: v79, 40.92 µM; outline: as §2
Jurkat [26] = assay: Induction of oxidative stress in human Jurkat cells assessed as total GSSG levels at 5 uM treated 24 hrs post NAC addition measured after 24 hrs by spectrophotometric analysis (reference value: 0.78 +/- 0.33 microg/mg); format: functional; outline: as §3
L929 [27] = assay: Antiproliferative activity against mouse L929 cells at 0.04 to 40.92 uM after 24 to 72 hrs by MTT assay; format: cell-based; details: l929, 40.92 µM; outline: as §2
Jurkat [28] = assay: Induction of oxidative stress in human Jurkat cells assessed as total intracellular thiol levels at 5 uM after 24 hrs by spectrophotometric analysis (reference value: 3.87 +/- 0.55 microg/mg); format: functional
[29] = Drug uptake in lysosomes of human PC3 cells at 5 uM after 10 mins by LysoTracker Red dye-based confocal microscopic analysis; format: ADME, cell-based; details: pc-3, 10 min
Outline: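 PC3 cells were grown in DMEM with 10% FBS, antibiotics and 2 mM L-glutamine at 37 °C, 5% CO2. Cells were incubated with compound (5 µM) plus LysoTracker Red or MitoTracker Red for 10 min at 37 °C. Live cells were imaged in phenol red-free DMEM by confocal microscopy with a 40X oil objective, exciting at 488 nm (compound) and 543 nm (tracker dyes).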

Jurkat [30] = assay: Induction of oxidative stress in human Jurkat cells assessed as total GSSG levels at 5 uM after 24 hrs by spectrophotometric analysis (reference value: 0.78 +/- 0.33 microg/mg); format: functional
HL-60 [31] = assay: Induction of oxidative stress in human HL60 cells assessed as total intracellular thiol levels at 5 uM treated 24 hrs post NAC addition measured after 24 hrs by spectrophotometric analysis (reference value: 3.61 +/- 0.22 microg/mg); format: functional; outline: as §3
Jurkat [32] = assay: Induction of oxidative stress in human Jurkat cells assessed as GSH to GSSG ratio at 5 uM after 24 hrs by spectrophotometric analysis (reference value: 3.81 +/- 0.22 microg/mg); format: functional
HL-60 [33] = assay: Induction of oxidative stress in human HL60 cells assessed as GSH to GSSG ratio at 5 uM after 24 hrs by spectrophotometric analysis (reference value: 4.53 +/- 0.55 microg/mg); format: functional
Jurkat [34] = assay: Induction of oxidative stress in human Jurkat cells assessed as total intracellular thiol levels at 5 uM treated 24 hrs post NAC addition measured after 24 hrs by spectrophotometric analysis (reference value: 3.87 +/- 0.55 microg/mg); format: functional; outline: as §3
HL-60 [35] = assay: Induction of oxidative stress in human HL60 cells assessed as total GSH levels at 5 uM after 24 hrs by spectrophotometric analysis (reference value: 3.01 +/- 0.11 microg/mg); format: functional
[36] = Selectivity index, ratio of IC50 for chinese hamster V79 cells to IC50 for human HL60 cells; format: functional; outline: as §4
Jurkat [37] = assay: Induction of oxidative stress in human Jurkat cells assessed as GSH to GSSG ratio at 5 uM treated 24 hrs post NAC addition measured after 24 hrs by spectrophotometric analysis (reference value: 3.81 +/- 0.22 microg/mg); format: functional; outline: as §3
HL-60 [38] = assay: Antiproliferative activity against human HL60 cells after 24 to 72 hrs by MTT assay; format: functional, cell-based; outline: as §2

IC50 (MDA-MB-435): > 7.83 µM
IC50 (HCT-116 [10]): > 7.83 µM
IC50 (PC-3 [13]): > 7.83 µM
IC50 (SW-620): > 7.83 µM
SMILES: CC1(C)CC(n2cc(CNc3ccc4n3[B-](F)(F)[N+]3=C(Cl)C=CC3=C4c3ccccc3)nn2)C2=C(O1)C(=O)c1ccccc1C2=O (stereo not drawn)
IC50 (SF-295 [1]): > 40 µM
IC50 (L929 [2]): > 7.83 µM
IC50 (HCT-116 [3]): > 40 µM
IC50 (SF-295 [4]): > 40 µM
IC50 (PC-3 [5]): > 40 µM
IC50 (SF-295 [6]): > 7.83 µM
IC50 (PC-3 [7]): > 40 µM
IC50 (V79 [8]): > 7.83 µM
IC50 (HCT-116 [9]): > 40 µM
IC50 (L929 [11]): > 40 µM
IC50 (L929 [12]): > 40 µM

IC50 (MDA-MB-435): 0.94 µM
IC50 (PC-3 [13]): 0.05 µM
IC50 (SW-620): 0.29 µM
SMILES: COc1cccc2c1C(=O)c1c(O)c3c(c(O)c1C2=O)C[C@@](O)(C(=O)CO)C[C@@H]3O[C@H]1C[C@H](N)[C@H](O)[C@H](C)O1 [DOXORUBICIN]
IC50 (L929 [2]): 0.22 µM
IC50 (SF-295 [6]): 0.45 µM
IC50 (V79 [8]): 0.25 µM

IC50 (MDA-MB-435): > 7.72 µM
IC50 (Jurkat [22]): 0.94 µM
IC50 (HCT-116 [10]): 2.85 µM
Drug uptake [29]: Metabolite_Detected
IC50 (PC-3 [13]): 2.39 µM
IC50 (SW-620): > 7.72 µM
IC50 (HL-60 [38]): 0.92 µM
SMILES: CC1=CC(C)=[N+]2C1=C(c1ccc(OCc3cn(C4C5=C(OC4(C)C)c4ccccc4C(=O)C5=O)nn3)cc1)c1c(C)cc(C)n1[B-]2(F)F (stereo not drawn)
IC50 (L929 [2]): > 7.72 µM
Activity (HL-60 [14]): 3.01 µg/mg
Activity (Jurkat [15]): 0.6 µg/mg
Activity (HL-60 [16]): 2.18 µg/mg
Activity (HL-60 [17]): 0.76 µg/mg
Activity (HL-60 [18]): 1.19 µg/mg
Ratio IC50 [19]: >8.5
Activity (HL-60 [20]): 1.47 µg/mg
Activity (Jurkat [21]): 1.58 µg/mg
IC50 (SF-295 [6]): > 7.72 µM
IC50 (V79 [8]): > 7.72 µM
Ratio IC50 [23]: >8.5
Ratio IC50 [24]: >8.5
Activity (V79 [25]): Non-Toxic
Activity (Jurkat [26]): 1.44 µg/mg
Activity (L929 [27]): Non-Toxic
Activity (Jurkat [28]): 3.28 µg/mg
Activity (Jurkat [30]): 2.57 µg/mg
Activity (HL-60 [31]): 2.83 µg/mg
Activity (Jurkat [32]): 0.21 µg/mg
Activity (HL-60 [33]): 0.31 µg/mg
Activity (Jurkat [34]): 3.11 µg/mg
Activity (HL-60 [35]): 0.72 µg/mg
Ratio IC50 [36]: >8.5
Activity (Jurkat [37]): 1.08 µg/mg
